Sampled rows, rich in hits. Any-hit rate of the full collection: about 2.3%.
p-CIP stab down: p/CIP-EGFP fusion destabilizers, primary screen, fluorescence, F442A cells; 16 h; decrease of EGFP signal, % at 10 µM; 290,000 tested, 0.01% active; AID 1984, 2009;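 active means EGFP signal decrease of at least 30% at 10 µM or well 3 SD below plate mean, unless failing retest; inactive means the rest, including hits failing retest or dose response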
Pemphigus Ab inh: inhibitors of pemphigus antibody binding to DSG3, primary screen, biochemical, bead-based, flow cytometry, scFv-GFP; DSG3-coupled beads, scFv-anti-DSG3-GFP binding; active compounds read low; binding (percent of control), % at 10 µM; 310,000 tested, 0.48% active; AID 588358, 2011;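 active means binding more than 3 SD below its plate's average and above zero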;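 further: hits lower antibody fragment binding to DSG3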
T cell HTS: modulators of CD8 T cell-vesicle binding, primary screen, mouse 2C CD8+ T cells, flow cytometry. 2C CD8+ T cell-vesicle binding; active compounds read low. response (vesicle binding), % at 7 µM. 330,000 tested, 0.068% active;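 active means response, share of CD8 T cells binding vesicles, and their 90th percentile fluorescence all below set limits, cut at about 80% in these data, passing the limit was not always enough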;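 further: values below 100% mean blocked vesicle binding to the CD8+ T cells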
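Material: 2C TCR transgenic mouse naive CD8+ T cells, MACS-purified. Also added: QL9-charged Drosophila Ld/ICAM-1/B7-1 vesicles. Timing: binding 1.5 h at 37 °C. Measured by: high-throughput flow cytometry with anti-B7-1 and anti-CD8 staining. Read-out: percent CD8+ FL2 mean versus row control. Controls: Unloaded micro-vesicles (low), QL9 vesicles with 0.7% DMSO (high).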
CHT PAM: CHT positive allosteric modulators, primary screen, cell-based, membrane potential dye, choline EC20; AID 488977, 2010; B-score at 10 µM; High affinity choline transporter 1 (Homo sapiens), Q9GZV3; CHT-expressing cells; active compounds read high; LV-AA mutant CHT in HEK293 cells; 310,000 tested, 0.49% active;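 active means initial fluorescence not abnormally high and integrated response B-score, plate-corrected, over 3 SD above library mean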
CHT inh: inhibitors of human choline transporter CHT; High affinity choline transporter 1 (Homo sapiens), Q9GZV3; CHT-expressing cells, membrane potential dye, choline response; active compounds read low; B-score at 10 µM; 310,000 tested, 0.86% active;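 active means B-score over 3 SD under the library average, and starting fluorescence ratio not unusually high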;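 further: choline stimulus applied at its EC90 after an EC20 pre-addition; B-score computed on integrated fluorescence ratio after choline addition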
GPR7 antagonist: GPR7 receptor antagonists, primary screen, cell-based, fluorescence, single concentration. Neuropeptides B/W receptor type 1 (Homo sapiens), P48145. GPR7-expressing cells, fluorescence antagonist assay. inhibition, % at 4.4 µM. 290,000 tested, 1.1% active. AID 1861, 2009; in the data active means inhibition above about 16%, passing the limit was not always enough;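 further: cells stimulated with the agonist NPW; 0% = agonist with vehicle and 100% = vehicle without agonist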
CHT block conf: CHT inhibitors, confirmation, cell-based, membrane potential dye, duplicate | shares compounds with CHT inh | CHT-expressing cells, choline membrane potential dye; LV-to-AA substituted CHT, HEK293 cells | CHT activity remaining % of control (active compounds read low), % at 10 µM | 2,400 tested, 70% active | AID 493221, 2011;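 active means choline transporter activity left, mean of duplicates at 10 µM, below buffer-only control mean minus 3 SD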;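 further: depolarization triggered by choline at its EC90 following an EC20 pre-addition; 0% = hemicholinium-3 full block and 100% = buffer-only control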
HEK293 MPD ctr: membrane potential effects in parental HEK293, counter-screen for CHT inhibitor project, cell-based, membrane potential dye; shares compounds with CHT inh; choline response; active = decrease or increase beyond buffer ±3SD; membrane potential ratio readout (active if shifted either direction beyond buffer ±3SD; no single direction) at 10 µM; 2,400 tested, 4% active; AID 493222, 2011;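 further: parental cells lack the transporter so any hit is non-specific; ratio is peak minus trough fluorescence over baseline after EC90 choline challenge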
An asterisk follows results filed as active; i = inactive; ? = inconclusive; / = not tested or not shown.

SMILES	p-CIP stab down	Pemphigus Ab inh	T cell HTS	CHT PAM	CHT inh	GPR7 antagonist	CHT block conf	HEK293 MPD ctr
Cn1c(SCC(=O)NCC2CCCO2)nnc1-c1c[nH]c2ccccc12 (centres undefined)	-2	?	193	i	i	-9	/	/
CC(C)C(NC(=O)c1c(F)cccc1F)C(=O)N1CCN(S(=O)(=O)c2ccc(F)cc2)CC1 (centres undefined)	/	98	276	/	/	/	/	/
Cc1ccc(Sc2ncccc2NC(=O)c2ccccc2Cl)cc1	-2	97	74	i	-5*	-9	i	i
COc1ccc(NS(=O)(=O)c2cccc(C(=O)NCC(c3ccco3)N3CCCCC3)c2)cc1 (centres undefined)	/	105	442	i	-11*	/	0.3%*	i
O=C(NC1CCCCC1)C(c1ccc2ncccc2c1)N(Cc1ccc(F)cc1)C(=O)c1ccc2c(c1)OCCO2 (centres undefined)	-14	97	228	i	-7.5*	-5	65%*	i
COc1cccc(/C=N/Nc2cc(Cl)nc(C)n2)c1O	-2	94	i	i	-6.4*	10	i	i
O=C(c1ccco1)N1CCN(C(=O)c2ccc(COc3ccc(Cl)cc3Cl)o2)CC1	/	/	413	i	-6.3*	-13	i	i
COc1ccc(N(C(=O)c2ccco2)C(C(=O)NC2CCCC2)c2ccco2)cc1OC (centres undefined)	-18	106	876	i	i	-4	/	/
CCN1C[C@@H]2[C@@H]3C(=O)N(C)C(=O)[C@@H]3[C@](C)(C1=O)N2C(=O)c1ccc(Br)cc1	/	98	/	/	/	/	/	/
CCn1c(COc2ccc(OC)cc2)nc2ccccc21	-14	/	844	i	-5.2*	13	i	i
CC1C(=O)C(C)C(c2ccccc2)N(N=O)C1c1ccccc1 (centres undefined)	/	93	/	/	/	/	/	/
CC1CCCCC1NC(=O)c1ccc(S(=O)(=O)N2CCCC2)cc1 (centres undefined)	1	86	158	i	-5.4*	2	7.2%*	i
Cn1c(CN2CCN(CCO)CC2)c(C#N)c2ccccc21	-13	/	329	i	-5.3*	-11	41%*	i
CCn1c(CNc2ccc(Cl)cc2)nnc1SCc1ccc(C)cc1	18	104	202	i	i	11	/	/
COc1ccc(CCn2c(C)cc(C(=O)CN3C(=O)C(=O)N(C4CCCC4)C3=O)c2C)cc1OC	/	98	/	/	/	/	/	/
CC1(C)CC(=O)C=C(Nc2cccc(Cl)c2Cl)C1	/	112	306	i	-5*	/	63%*	i
COC(=O)C1CCC(=O)N1C(c1ccc(OC)cc1)c1cc(OC)c(OC)c(OC)c1 (centres undefined)	/	92	/	/	/	/	/	/
CC(C)c1ccc(NS(=O)(=O)c2ccc(Cl)nc2)cc1	-7	94	0	i	i	0	/	/
Cc1cc(C(C)(C)C)cc(C)c1CCNC(=O)c1c(C)noc1C	/	100	/	/	/	/	/	/
COc1ccccc1NC(=S)NCc1ccc2c(c1)cc(C)n2C	-21	/	302	i	i	-3	/	/

Screening data: PubChem BioAssay, several laboratories
